Laboratory results reported in ChEMBL document CHEMBL4152213, “Synthesis and biological evaluation of 2,5-disubstituted furan derivatives as P-glycoprotein inhibitors for Doxorubicin resistance in MCF-7/ADR cell” (Eur J Med Chem, 2018).
pEC50: −log10 of the molar value.

Key:
Assay type in all cases: cell-based
[1] = Inhibition of P-gp in human MCF7/ADR cells assessed as cell viability after 48 hrs by MTT assay; conditions: NCI/ADR-RES
Procedure, shortened: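 MTT assay in MCF-7/ADR cells: cells incubated 48 h with or without compounds, then 5 mg/mL MTT added for 3–4 h at 37 °C, 5% CO2. Formazan dissolved in EtOH/DMSO (1:1), OD at 570 and 650 nm. Data are the mean of three independent determinations of triplicate samples.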

Homo sapiens [2] = species: Homo sapiens; test: Inhibition of P-gp in human MCF7/ADR cells assessed as assessed as potentiation of doxorubicin-induced antiproliferative activity by measuring doxorubicin antiproliferative activity at 20 uM after 2 days by MTT assay; set-up: scale not given: the % may be the effect or the level left
Procedure, shortened: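 MCF-7/ADR cells plated at 10,000/well, then treated the next day. Compounds at 20 μM plus Doxorubicin 5 μM for 2 days, washed twice, then Doxorubicin alone for 1 day. Read-out by MTT: 0.5 mg/mL, 1 h at 37 °C, DMSO, absorbance 570/630 nm. Growth inhibition given as % of untreated control. Eight wells per treatment; three independent determinations in triplicate.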

Homo sapiens [3] = species: Homo sapiens; test: Inhibition of P-gp in human MCF7/ADR cells assessed as increase in intracellular accumulation of doxorubicin at 20 uM after 2 days by fluorescence assay relative to doxorubicin alone
Procedure, shortened: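 MCF-7/ADR cells exposed to compounds at 20 μM for 2 days, with Doxorubicin 50 μM added on the second day. Cells trypsinized, washed twice in ice-cold PBS pH 7.4, kept on ice under 1 h, then cellular Doxorubicin fluorescence measured by flow cytometry. Doxorubicin-only cells set as 100% and untreated autofluorescence as 0%. Expressed as fold accumulation; three independent determinations in triplicate.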

NCI/ADR-RES = test: Cytotoxicity against human MCF7/ADR cells at 100 uM after 24 to 48 hrs by MTT assay relative to control
Procedure, shortened: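 MCF-7/ADR cells (RPMI 1640, 10% FBS, 37 °C, 5% CO2) exposed to compounds alone at 100 μM without Doxorubicin for 24 and 48 h. Viability by MTT: 5 mg/mL MTT, 3–4 h at 37 °C, formazan dissolved in EtOH/DMSO 1:1, OD at 570 and 650 nm. Cytotoxicity taken relative to untreated control.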

Row | SMILES | pEC50 [1] | also measured
1 | O=C(c1ccc(-c2ccc(F)cc2F)o1)N1CCc2ccccc2C1 | 4.90 | 
2 | COc1ccc(-c2ccc(C(=O)N3CCCc4ccccc43)o2)cc1 | 5.17 | 
3 | COc1cc2c(cc1OC)CN(C(=O)c1ccc(-c3cccc(F)c3)o1)CC2 | 4.75 | 
4 | O=C(c1ccc(-c2cccc(Cl)c2)o1)N1CCCc2ccccc21 | 4.76 | 
5 | O=C(c1ccc(-c2ccccc2[N+](=O)[O-])o1)N1CCCc2ccccc21 | 4.71 | 
6 | O=C(c1ccc(-c2ccccc2)o1)N1CCCc2ccccc21 | 4.96 | 
7 | COc1ccc(-c2ccc(C(=O)N3CCc4ccccc4C3)o2)cc1 | 5.26 | 
8 | O=C(c1ccc(-c2ccccc2Cl)o1)N1CCCc2ccccc21 | 4.86 | 
9 | O=C(c1ccc(-c2ccc(F)cc2)o1)N1CCc2ccccc2C1 | 4.98 | 
10 | COc1cc2c(cc1OC)CN(C(=O)c1ccc(-c3ccccc3F)o1)CC2 | 4.96 | 
11 | O=C(c1ccc(-c2ccccc2F)o1)N1CCc2ccccc2C1 | 4.83 | 
12 | COc1cc2c(cc1OC)CN(C(=O)c1ccc(-c3ccccc3Cl)o1)CC2 | 5.09 | 
13 | O=C(c1ccc(-c2ccc([N+](=O)[O-])cc2)o1)N1CCCc2ccccc21 | 4.81 | 
14 | COc1cc2c(cc1OC)CN(C(=O)c1ccc(-c3cccc(Cl)c3)o1)CC2 | 4.83 | 
15 | O=C(c1ccc(-c2ccccc2[N+](=O)[O-])o1)N1CCc2ccccc2C1 | 4.82 | 
16 | O=C(c1ccc(-c2ccccc2Cl)o1)N1CCc2ccccc2C1 | 4.99 | 
17 | COc1cc2c(cc1OC)CN(C(=O)c1ccc(-c3ccc(F)cc3)o1)CC2 | 5.07 | 
18 | COc1ccc(CCN(C)CCCC(C#N)(c2ccc(OC)c(OC)c2)C(C)C)cc1OC (configuration not stated) [VERAPAMIL] | 4.69 | Activity (Homo sapiens [2]): 52.5%; fold change (FC) (Homo sapiens [3]): 3.6
19 | O=C(c1ccc(-c2ccc(F)cc2)o1)N1CCCc2ccccc21 | 4.88 | 
20 | COc1cc2c(cc1OC)CN(C(=O)c1ccc(-c3ccc(Cl)cc3)o1)CC2 | 5.49 | Activity (Homo sapiens [2]): 89.6%; fold change (FC) (Homo sapiens [3]): 6.8; Activity (NCI/ADR-RES): < 15%
21 | O=C(c1ccc(-c2cccc([N+](=O)[O-])c2)o1)N1CCCc2ccccc21 | 4.54 | 
22 | O=C(c1ccc(-c2cccc(F)c2)o1)N1CCCc2ccccc21 | 4.56 | 
23 | COc1cc2c(cc1OC)CN(C(=O)c1ccc(-c3ccc(Br)cc3)o1)CC2 | 5.36 | Activity (Homo sapiens [2]): 79.8%; fold change (FC) (Homo sapiens [3]): 5; Activity (NCI/ADR-RES): < 15%

Row | SMILES | pEC50 [1] | also measured
24 | COc1cc2c(cc1OC)CN(C(=O)c1ccc(-c3ccccc3)o1)CC2 | 5.17 | 
25 | O=C(c1ccc(-c2c(F)cccc2F)o1)N1CCCc2ccccc21 | 4.71 | 
26 | O=C(c1ccc(-c2cccc([N+](=O)[O-])c2)o1)N1CCc2ccccc2C1 | 4.69 | 
27 | O=C(c1ccc(-c2ccc(Br)cc2)o1)N1CCCc2ccccc21 | 5.04 | 
28 | O=C(c1ccc(-c2ccc(Cl)cc2)o1)N1CCc2ccccc2C1 | 5.17 | 
29 | COc1ccc(-c2ccc(C(=O)N3CCc4cc(OC)c(OC)cc4C3)o2)cc1 | 6.05 | Activity (Homo sapiens [2]): 97.8%; fold change (FC) (Homo sapiens [3]): 9.2; Activity (NCI/ADR-RES): < 15%
30 | O=C(c1ccc(-c2ccccc2)o1)N1CCc2ccccc2C1 | 5.08 | 
31 | O=C(c1ccc(-c2ccc(Cl)cc2)o1)N1CCCc2ccccc21 | 5.08 | 
32 | COc1cc2c(cc1OC)CN(C(=O)c1ccc(-c3ccccc3[N+](=O)[O-])o1)CC2 | 4.86 | 
33 | O=C(c1ccc(-c2ccc(F)cc2F)o1)N1CCCc2ccccc21 | 4.76 | 
34 | Cc1ccc(-c2ccc(C(=O)N3CCCc4ccccc43)o2)cc1 | 5.04 | 
35 | Cc1ccc(-c2ccc(C(=O)N3CCc4ccccc4C3)o2)cc1 | 5.09 | 
36 | O=C(c1ccc(-c2ccc([N+](=O)[O-])cc2)o1)N1CCc2ccccc2C1 | 4.90 | 
37 | COc1cc2c(cc1OC)CN(C(=O)c1ccc(-c3ccc(C)cc3)o1)CC2 | 5.28 | 
38 | O=C(c1ccc(-c2ccc(Br)cc2)o1)N1CCc2ccccc2C1 | 5.11 | 
39 | COc1cc2c(cc1OC)CN(C(=O)c1ccc(-c3ccc([N+](=O)[O-])cc3)o1)CC2 | 5.03 | 
40 | COc1cc2c(cc1OC)CN(C(=O)c1ccc(-c3ccc(F)cc3F)o1)CC2 | 4.98 | 
41 | O=C(c1ccc(-c2c(F)cccc2F)o1)N1CCc2ccccc2C1 | 4.81 | 
42 | O=C(c1ccc(-c2ccccc2F)o1)N1CCCc2ccccc21 | 4.75 | 
43 | O=C(c1ccc(-c2cccc(Cl)c2)o1)N1CCc2ccccc2C1 | 4.74 | 
44 | COc1cc2c(cc1OC)CN(C(=O)c1ccc(-c3c(F)cccc3F)o1)CC2 | 4.89 | 
45 | O=C(c1ccc(-c2cccc(F)c2)o1)N1CCc2ccccc2C1 | 4.69 | 
46 | COc1cc2c(cc1OC)CN(C(=O)c1ccc(-c3cccc([N+](=O)[O-])c3)o1)CC2 | 4.79 | 
